Consider three compounds from article PMC10028500 (RSC Advances, 2023).

The subject of test [1] is ct-DNA. The note with it: cited from earlier work.
In test [2] the test system is ct-DNA. Conditions: cited from earlier work. The source holds these as a separate data set.
The next test concerns HepG2 cells. In words: Flow cytometry analysis of the cell cycle of HepG2. Type of test: cell-based. Conditions: HepG2, 24 h, around IC50 concentration. The essentials:
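HepG2 cells (ca. 1 × 10^6) were seeded 24 h, then exposed to test compound for 24 h. Cells were harvested with 0.25% trypsin, spun 5 min at 1500 rpm, washed twice in PBS and fixed in 70% ethanol for 4 h at −20 °C. They were taken up in cold PBS with RNase A, stained with propidium iodide for 1 h in the dark and analysed by flow cytometry.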
(Flow cytometry measures light scatter and fluorescence of single cells or particles in a stream.)

In test [3] the test system is breast (MCF-7) cancer cell line. In words: IC50 by MTT assay, MCF-7. Type of test: cell-based. Conditions: MCF-7, 48 h. In short, it runs like this:
(§1)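 Cells were grown in DMEM at 37 °C, 5% CO2, 95% humidity, trypsinised and counted by trypan blue/hemocytometer. 10^4 cells per well were incubated 24 h, then test compound (3.5, 7, 14, 28, 56 μM; four replicates each) was added at ~70% confluence for 48 h. MTT (0.5 mg/mL) ran 4 h, then DMSO 15 min at room temperature, read at 595 nm. IC50 came from viability vs concentration curves.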
Background: Tetrazolium assays rely on reduction of a dye to a coloured formazan, in cell work by metabolically active cells.

Test [4] relates to Liver (HepG2) cancer cell line. As to the kind of experiment: IC50 by MTT assay, HepG2. The format is cell-based. Conditions: HepG2, 48 h. In short, it runs like this:
as §1

Regarding `CC[n+]1c(-c2ccccc2)c2cc(N)ccc2c2ccc(N)cc21` [ethidium bromide], the “binding constant (KEB) of ethidium bromide to DNA” value in the test with ct-DNA [1] was 1 × 10^5.

On to `[Cl-].[Pt+2].c1ccc(-c2cccc(-c3ccccn3)n2)nc1` [Pt(terpy)Cl], for which, in the test on ct-DNA [2], the DNA binding mode result is recorded as “shifts gradually from the intercalation mode to the covalent binding mode”.

The IC50 is the concentration that gives 50% inhibition. Low readings indicate higher potency, high ones lower potency. `N.N.[Cl][Pt][Cl]` [Cisplatin]: in the test with HepG2 cells, the “cell population in the G1/G0, S and G2/M phases vs control” value is listed as “decreases”. In addition, in the test on HepG2 cells (control ca. 1%), the “cell population in the sub-G phase” value is recorded as 47.3%. Further, the IC50 in test [3] is 18.4 ± 2.72 µM; in test [4], 19.7 ± 1.53 µM.
